Test results: ChEMBL document CHEMBL1139869, “Design and synthesis of novel quinolinone-3-aminoamides and their alpha-lipoic acid adducts as antioxidant and anti-inflammatory agents” (2007)
Activity calls are given as the source filed them. No cut-off for these calls is given here.

How the values were obtained:
[1] = Antioxidant activity assessed as DPPH reducing activity at 0.1 mM after 60 mins; format: functional; set-up: scale not given: the % may be the effect or the level left
Outline: (§1)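 DPPH in absolute ethanol was mixed with an equal volume of compound in ethanol (0.1 or 0.5 mM); ethanol served as control. Absorbance at 517 nm was read after 20 and 60 min at room temperature. At least triplicate.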

Rattus norvegicus = experiment: Inhibition of carrageenan-induced Fischer 344 rat paw edema at 0.01 mmol/kg, ip; format: functional; conditions: Fischer 344, ip
Outline: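 Fischer 344 rats (150-200 g), both sexes, pregnant females excluded; 6-15 per group. Paw edema was induced by intradermal injection of 0.1 mL 2% carrageenin in water into the right hind paw. Compound at 0.01 mmol/kg, suspended in water with a few drops of Tween 80, was given ip at the same time. Rats were euthanized at 3.5 h. Injected minus uninjected paw weight was expressed as % inhibition versus water-treated controls. Mean of two experiments.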

[2] = Antioxidant activity assessed as DPPH reducing activity at 0.5 mM after 60 mins; format: functional; set-up: scale not given: the % may be the effect or the level left; outline: as §1
[3] = target: T1, Seed linoleate 13S-lipoxygenase-1 (Glycine max) (UniProt P08170); experiment: Inhibition of soybean lipoxygenase at 0.1 mM
T1 sequence (whole entry): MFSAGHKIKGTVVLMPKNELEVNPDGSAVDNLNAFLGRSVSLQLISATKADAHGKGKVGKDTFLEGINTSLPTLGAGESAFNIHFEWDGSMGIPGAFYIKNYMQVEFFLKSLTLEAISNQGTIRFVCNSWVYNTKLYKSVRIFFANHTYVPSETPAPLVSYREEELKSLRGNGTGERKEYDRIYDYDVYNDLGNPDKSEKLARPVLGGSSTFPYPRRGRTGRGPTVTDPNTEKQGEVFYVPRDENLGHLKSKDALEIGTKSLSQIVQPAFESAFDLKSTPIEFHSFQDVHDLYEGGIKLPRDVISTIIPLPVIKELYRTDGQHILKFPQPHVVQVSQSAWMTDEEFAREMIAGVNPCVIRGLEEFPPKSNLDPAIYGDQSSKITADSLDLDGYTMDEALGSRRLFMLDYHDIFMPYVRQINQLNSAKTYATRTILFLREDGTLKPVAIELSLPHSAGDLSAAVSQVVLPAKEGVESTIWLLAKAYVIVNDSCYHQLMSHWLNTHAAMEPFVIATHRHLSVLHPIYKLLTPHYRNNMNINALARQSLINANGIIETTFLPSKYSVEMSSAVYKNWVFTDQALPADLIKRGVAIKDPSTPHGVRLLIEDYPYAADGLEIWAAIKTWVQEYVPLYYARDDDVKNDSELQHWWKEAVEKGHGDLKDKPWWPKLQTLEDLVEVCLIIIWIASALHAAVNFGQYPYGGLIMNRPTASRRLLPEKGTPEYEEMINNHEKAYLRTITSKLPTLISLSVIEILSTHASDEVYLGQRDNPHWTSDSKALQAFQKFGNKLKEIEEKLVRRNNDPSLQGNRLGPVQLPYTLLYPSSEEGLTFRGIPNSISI
Outline: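 Soybean lipoxygenase solution (1/9 × 10⁴ w/v in saline) was incubated at room temperature with sodium linoleate (0.1 mM) and compound dissolved in ethanol. UV absorbance-based read-out. At least triplicate.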

[4] = Antioxidant activity assessed as DPPH reducing activity at 0.1 mM after 20 mins; format: functional; set-up: scale not given: the % may be the effect or the level left; outline: as §1
[5] = Antioxidant activity assessed as DPPH reducing activity at 0.5 mM after 20 mins; format: functional; set-up: scale not given: the % may be the effect or the level left; outline: as §1
[6] = Antioxidant activity assessed as DMSO hydroxyl radical scavenging activity at 0.1 mM; format: functional
Outline: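 Hydroxyl radicals generated by Fe3+/ascorbic acid; reaction mix contained EDTA 0.1 mM, Fe3+ 167 µM, DMSO 33 mM and ascorbic acid 10 mM in 50 mM phosphate buffer pH 7.4, with test compound at 0.1 mM. Incubated 30 min at 37 °C, then stopped with trichloroacetic acid (17% w/v). Formaldehyde from DMSO oxidation was measured by the Nash method at 425 nm. At least triplicate.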

SMILES | Activity [1] [%] | inhibition in vivo at 10 µmol/kg (Rattus norvegicus) [%] | Activity [2] [%] | inhibition [3] [%] | Activity [4] [%] | Activity [5] | Activity [6] | Activity [3]
Cn1c(=O)c(C(=O)NCCN)c(O)c2ccccc21 | 11.5 | 67 | 37.1 | 99.5 | 5.6 | 20.9% | 40.1% | 
COC(=O)c1c(O)c2ccccc2n(-c2ccccc2)c1=O | 9.1 | 37.1 | 19.3 | 100 | 9.1 | 16.8% | 95% | 
Cn1c(=O)c(C(=O)Nc2ccc(N)cc2)c(O)c2ccccc21 | 88.1 | 69.5 | 83.7 | 50.8 | 90.2 | 85.1% | 20.7% | 
COC(=O)c1c(O)c2ccccc2n(C)c1=O | 7.4 | 58.8 | 18.4 | 72.4 | 8.3 | 17.5% | 45% | 
Cn1c(=O)c(C(=O)NCCNC(=O)CCCCC2CCSS2)c(O)c2ccccc21 (stereo unspecified) | 3.4 | 48.2 | 40.1 | 66.5 | 10.9 | 28.8% | 67.9% | 
O=C(CCCCC1CCSS1)NCCCCCCNC(=O)c1c(O)c2ccccc2n(-c2ccccc2)c1=O (stereo unspecified) | 10.2 | 50 | 29.5 | 64 | 6.2 | 23.9% | inactive | 
NCCNC(=O)c1c(O)c2ccccc2n(-c2ccccc2)c1=O | 10 | 68.1 | 7.9 | 82.3 | 7.2 | 1.4% | 78.6% | 
O=C(CCCCC1CCSS1)NCCNC(=O)c1c(O)c2ccccc2n(-c2ccccc2)c1=O (stereo unspecified) | 7.8 | 45.5 | 14.1 |  | 6.4 | inactive | 0% | inactive
O=C(CCCCC1CCSS1)Nc1ccccc1NC(=O)c1c(O)c2ccccc2n(-c2ccccc2)c1=O (stereo unspecified) | 16.1 | 63 | 28.5 | 100 | 9.7 | 11% | inactive | 
Cn1c(=O)c(C(=O)Nc2ccccc2N)c(O)c2ccccc21 | 13.5 | 85.3 | 41.4 | 71.3 | 6 | 28.8% | 60.5% | 
COc1ccc2c(c1)c(CC(=O)O)c(C)n2C(=O)c1ccc(Cl)cc1 [INDOMETHACIN] |  | 47 |  |  |  |  |  | 
NCCCCCCNC(=O)c1c(O)c2ccccc2n(-c2ccccc2)c1=O | 17.5 | 68.8 | 28.1 | 17.6 | 11.6 | 19.3% | 27.1% | 
Nc1ccccc1NC(=O)c1c(O)c2ccccc2n(-c2ccccc2)c1=O | 16.3 | 48.5 | 34.7 |  | 9.4 | 21.3% | 98% | inactive
CC(Cc1ccc(O)c(O)c1)C(C)Cc1ccc(O)c(O)c1 (stereo unspecified) |  |  | 98 |  |  | 96.5% |  | 
Nc1ccc(NC(=O)c2c(O)c3ccccc3n(-c3ccccc3)c2=O)cc1 | 88.3 | 56.4 | 89.2 | 58.9 | 89 | 94.4% | 10% | 
Cc1c(C)c2c(c(C)c1O)CCC(C)(C(=O)O)O2 (stereo unspecified) |  |  |  |  |  |  | 88.2% | 
Cn1c(=O)c(C(=O)NCCCCCCNC(=O)CCCCC2CCSS2)c(O)c2ccccc21 (stereo unspecified) | 13 | 53 | 38.8 | 79.1 | 9.1 | 28.4% | 28.6% | 
Cn1c(=O)c(C(=O)NCCCCCCN)c(O)c2ccccc21 | 8.3 | 68.5 | 21.9 | 92.1 | 3.1 | 13.7% | 59.3% | 
O=C(O)CCCCC1CCSS1 (stereo not drawn) [LIPOIC ACID, ALPHA] | 27.1 | 29.6 | 6.8 | 29.1 | 20.3 | 5.2% | 38.6% | 
